Compounds with a hit are over-represented: about 2.4% of the library has one in this group of screens.
MT1-MMP act inh: blockers of MT1-MMP proenzyme processing, primary screen, HT1080 RFP-PRO-GFP cells, GFP/RFP fluorescence | AID 651647, 2012 | Matrix metalloproteinase-14 (Homo sapiens), P50281 | 360,000 compounds, 0.061% hits | GFP/RFP ratio fluorescence, overnight; percent of plate control window, DMSO zero | GFP/RFP ratio change, % at 20 µM;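 active = GFP/RFP ratio change of at least 30% with cell ATP level not reduced by more than half and red fluorescence within 50% of control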
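Compound: 20 µM single dose, 1% DMSO / System: HT1080 RFP-PRO-GFP cells / Controls: DMSO and RFP-L50D-GFP cell wells / Read-out basis: GFP/RFP fluorescence ratio / Schedule: overnight compound exposure at 37 °C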
DAGLB inh: DAGLB lipase inhibitors, primary screen, biochemical, fluorescence, HTS; Diacylglycerol lipase-beta (Homo sapiens), Q8NCG7; HEK293T DAGLB membrane lysate, EnzChek fluorogenic substrate; inhibition, % at 5.17 µM; 340,000 compounds, 0.059% hits; AID 504411, 2011; in the data active = inhibition above about 34%;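 note: 0% = enzyme with vehicle and 100% = wells lacking enzyme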
Myeloid diff MLP: induction of myeloid progenitor differentiation, primary screen, cell-based, flow cytometry, MLPCN library; ER-HoxA9 myeloid progenitors, lysozyme-GFP differentiation; calls only at 10 µM; 360,000 compounds, 1% hits; AID 624256, 2012;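 active = normalized GFP-positive differentiation at or above the plate's own cutoff, the solvent-only control mean plus 3 SD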;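 note: cells exposed to compound for four days before flow analysis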
CendR NRP1 mod: modulators of CendR peptide binding to NRP-1, primary screen, biochemical, fluorescence polarization, uHTS; Neuropilin-1 (Homo sapiens), O14786; FAM-RPARPAR peptide binding to NRP-1; inhibition, % at 25 µM; 360,000 compounds, 0.85% hits; AID 602438, 2012;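 active = inhibition or corrected inhibition above about 18%, plus a signal ratio from 0.5 to 1.5, limit read from the data, passing the limit was not always enough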
Target sequence (O14786 whole entry, looked up): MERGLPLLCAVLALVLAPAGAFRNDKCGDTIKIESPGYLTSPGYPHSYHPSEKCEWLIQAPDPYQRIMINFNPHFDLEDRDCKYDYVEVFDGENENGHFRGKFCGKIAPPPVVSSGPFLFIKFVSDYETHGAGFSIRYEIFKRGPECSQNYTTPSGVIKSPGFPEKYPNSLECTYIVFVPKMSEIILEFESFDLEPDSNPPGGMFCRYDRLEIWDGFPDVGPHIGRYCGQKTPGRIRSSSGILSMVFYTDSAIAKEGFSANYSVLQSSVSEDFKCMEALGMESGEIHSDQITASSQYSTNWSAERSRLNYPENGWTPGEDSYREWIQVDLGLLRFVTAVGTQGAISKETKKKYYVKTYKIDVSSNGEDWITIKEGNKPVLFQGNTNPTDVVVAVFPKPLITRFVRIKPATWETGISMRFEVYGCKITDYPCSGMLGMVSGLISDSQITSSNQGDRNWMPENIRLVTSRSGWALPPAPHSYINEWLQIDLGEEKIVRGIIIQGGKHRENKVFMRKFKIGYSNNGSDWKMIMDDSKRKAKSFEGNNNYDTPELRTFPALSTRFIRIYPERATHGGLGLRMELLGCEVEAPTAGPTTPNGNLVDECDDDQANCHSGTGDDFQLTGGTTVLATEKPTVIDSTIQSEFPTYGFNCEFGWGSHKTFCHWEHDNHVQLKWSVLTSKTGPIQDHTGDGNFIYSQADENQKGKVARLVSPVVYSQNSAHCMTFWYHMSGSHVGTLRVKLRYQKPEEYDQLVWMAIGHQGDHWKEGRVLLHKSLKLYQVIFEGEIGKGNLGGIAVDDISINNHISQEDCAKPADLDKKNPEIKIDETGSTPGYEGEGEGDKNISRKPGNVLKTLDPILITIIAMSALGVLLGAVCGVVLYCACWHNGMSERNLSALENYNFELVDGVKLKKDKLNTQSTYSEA
SENP1 FRET inh: human SENP1 catalytic domain inhibitors, primary screen, biochemical, FRET, uHTS; inhibition, % at 10 µM; Sentrin-specific protease 1 (Homo sapiens), Q9P0U3; 360,000 compounds, 0.21% hits; recombinant SENP1 catalytic domain, CyPet-SUMO1-YPet FRET cleavage; AID 624204, 2012;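 active = inhibition at least 30% at 10 µM, raw YFP signal under a set limit, fluorescence ratio 0.5 to 1.5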;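 note: 0% = enzyme with DMSO and 100% = no enzyme wells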
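Material – human SENP1 catalytic domain · Input – SENP1 enzyme, 20 pM final · Compound dosing – single concentration of 10 µM compound, 0.5% DMSO final · Timing – enzyme reaction for 50 min at room temperature, dark · Measured by – FRET fluorescence in CFP and YFP emission channels · Control set – no-enzyme wells low, DMSO-plus-enzyme wells high control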
beta cell repl: inducers of MIN6 beta-cell proliferation, primary screen, ATP luminescence, uHTS; 330,000 compounds, 0.29% hits; proliferation, % at 10 µM; MIN6 cells proliferation, ATPlite luminescence, 48 h; cells starved in 0.2% serum; 100% = growth in 10% serum;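 active = compounds whose signal lies at least 3.5 SD above the mean of all wells on their plate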;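 note: 0% = DMSO-treated cells in low-serum medium and 100% = 10% serum control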
An asterisk follows results filed as active; i = inactive; nt = no result shown; + = active, no number; ! = a repeat was not active.

SMILES	MT1-MMP act inh	DAGLB inh	Myeloid diff MLP	CendR NRP1 mod	SENP1 FRET inh	beta cell repl
CN(C)/C=C1\NC(=S)N(c2ccccc2)C1=O	-3	1	i	25*	2	-3
COCCn1c(SCC(=O)NCc2ccc(F)cc2)nc2ccccc21	0	3	i	-6	-1	0
Cc1cc(NC(=O)CSc2nc3ccccc3c(=O)n2Cc2ccccc2)no1	3	-4	i	8	0	2
Cc1ccc(-c2csc(N)n2)cc1	-2	2	i	1	-1	nt
COc1ccc(C(C)(O)c2nc(-c3ccncc3)cs2)cc1 (stereo unspecified)	-6	nt	+	-1	0	nt
NCCCC[C@H]1CNC(=O)C(=O)N1CC1CCCCC1	0	2	i	18*	1	7
CN(CC(=O)Nc1ccccc1C(F)(F)F)C(=O)CCc1nc2ccccc2c(=O)[nH]1	-2	0	i	-8	-16	3
Cc1ccc(S(=O)(=O)c2nc(S(C)(=O)=O)sc2N2CCCCC2C)cc1 (stereo unspecified)	-5	0	+	-13	-2	7
CCOc1ccc(Cl)cc1S(=O)(=O)N1CCN(c2ccc(F)cc2)CC1	1	-4	i	3	0	-3
CCCCNC(=O)CCCn1c(=O)[nH]c2ccc(Br)cc2c1=O	-1	-3	+	-2	1	-1
COc1ccc(S(=O)(=O)Nc2cccc3c2O[C@H](CN(C)S(=O)(=O)c2cn(C)cn2)[C@@H](C)CN([C@H](C)CO)C3=O)cc1	4	-3	i	26*	3	0
Clc1ccccc1-c1ccc2ncnc(NCc3ccc4c(c3)OCO4)c2c1	4	-3	i	22*	3	-7
CCOC(=O)C1=C(C)N(CCCC(=O)O)C(=O)NC1c1ccc(Br)cc1 (stereo unspecified)	nt	nt	nt	nt	nt	-3
CCCC(=O)NC(c1ccco1)c1cc([N+](=O)[O-])c2cccnc2c1O (stereo unspecified)	-24	13	+	-9	2	-5
CC(=O)Nc1ccc(C(=O)N2CCCCC2c2cc(C(=O)NC(C)C)no2)cc1 (stereo unspecified)	0	nt	i	44*	3	nt
Cc1cccc2nc3c(nc12)CCCC3	2	-1	i	4	1	-1
OCCOCCn1c(CCNc2nc(-c3ccc(Cl)cc3)cs2)nc2cc(Cl)c(Cl)cc21	-3	2	i	36*	7	-6
NC(=O)C1=C[C@H](c2ccc(Br)cc2)C[C@H](OCc2ccc(CO)cc2)O1	4	-1	i	26*	-1	-2
O=C(Nc1ccccc1)c1ccccc1NC(=O)c1ccccc1C(=O)O	0	nt	i	0	2	2
CCOc1cc(/C=C2\NC(=S)N(c3c(C)n(C)n(-c4ccccc4)c3=O)C2=O)ccc1O	-8	0	i	-111	-18	2
O=C(Cc1ccccc1)NC(Nc1ccccc1)C(Cl)(Cl)Cl (stereo unspecified)	1	-1	i	18	1	1
O=[N+]([O-])c1ccccc1C=NNc1ccccc1	3	15	i	2	5	nt
COc1cc(CNc2ccc3[nH]c(=O)[nH]c3c2)ccc1OCc1ccccc1	3	2	i	-2	2	-4
CCCS(=O)(=O)NC(=O)C1(C)CCCN(C(=O)C(C)(C)Oc2ccc(Cl)cc2)C1 (stereo unspecified)	0	nt	i	-1	1	nt
O=C(Cc1ccc(Br)cc1)N/N=C/c1cccnc1	0	4	i	6	2	2
SMILES	MT1-MMP act inh	DAGLB inh	Myeloid diff MLP	CendR NRP1 mod	SENP1 FRET inh	beta cell repl
COc1ccc(/C=C/C(=O)OCC(=O)Nc2ccc3c(c2)OCO3)cc1	4	-2	i	21*	0	-2
CC1CCc2sc(C(=O)NN)cc2C1 (stereo unspecified)	1	-11	i	1	2	0
COc1ccc(NC(=O)COc2cccc3c2CCN(Cc2cccnc2)C3=O)c(OC)c1	-1	-1	i	-6	-1	-1
COC1=C(Nc2ccc(O)cc2)C(=O)c2ccccc2C1=O	8	8	+	19	2	-3
COc1ccc(/C=C2\SC(=O)N(CCNC(=O)Cn3[nH]c(=O)c4ccccc4c3=O)C2=O)cc1	-3	3	i	29*	2	-1
Cc1cccc2sc(NC(=O)CN3C(=O)C4CC=CCC4C3=O)nc12 (stereo unspecified)	5	-2	i	32*	0	-1
CCCCOc1ccc(-c2cc(C(F)(F)F)c(C#N)c(SCC(=O)O)n2)cc1	-68	0	+	-31	42	-3
O=C(c1ccoc1)N1CCC2(CC1)Oc1ccc(F)cc1C(=O)C21CC(c2ccc(Cl)cc2)=NO1 (stereo unspecified)	7	-4	+	16	2	-6
O=c1/c(=C\c2cc([N+](=O)[O-])cc([N+](=O)[O-])c2O)sc2nc3ccccc3n12	-14	15	i	9	91*	-6
O=C(Nc1ccc2c(c1)CCC2)c1ccc(F)c(S(=O)(=O)N2CCOCC2)c1	-1	-7	i	25*	0	-2
COC(=O)C1=NN(c2ccc(OC)cc2)C2C(=O)N(c3ccccc3OC)C(=O)C12 (stereo unspecified)	0	nt	i	-3	16	-1
O=S(=O)(c1ccccc1F)N1CCN(Cc2nc3ccccc3[nH]2)CC1	2	-2	i	8	-8	0
CCCCN1C(=O)/C(=C/C=C2\SCCN2C)SC1=S	-103	1	i	132	22	6
COc1ccc(S(=O)(=O)N[C@@H](CSCc2ccccc2)C(=O)O)cc1	2	2	i	8	0	2
COc1ccc(NC(=S)NCCCN2CCN(C3CCCCC3)CC2)cc1	0	-3	i	10	5	0
CC(=O)Nc1ccccc1C(=O)C(=O)Nc1ccc(C(=O)NCC2CCCO2)cc1 (stereo unspecified)	1	1	+	3	1	-4
Cc1ccccc1N=Nc1c(C)[nH]n(C(N)=S)c1=O	11	8	i	1	4	-1
COc1ccc(/C=C/C(=O)NCC(=O)N/N=C/c2ccc(OC)cc2)cc1	-3	0	i	20*	4	-4
O=C1c2ccccc2-c2onc3ccc(N4CCCC4)c1c23	-9	-47	+	128	-41	nt
COc1ccccc1C(C(=O)NCc1ccccc1)N(C(=O)c1csnn1)C1CC1 (stereo unspecified)	2	2	i	-9	0	-1
COc1ccc(-n2c(Cc3cccn3C)nnc2SCC(=O)Nc2ccccc2)cc1	0	0	i	-16	-1	-1

Source: PubChem (several laboratories)
